TRPC4 PAM – allosterically enhances the mouse TRPC4 cation channel; AID 2227; HEK293 TRPC4beta/mu-opioid, DAMGO EC20, Fluo-4 Ca2+ flux; active compounds read high; B-score at 10 µM; hit rate 0.42% among 310,000; Q9QUQ5;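 active = B-score of calcium response area above 5 SD of library B-scores, with initial fluorescence ratio within 5 SD of library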;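 note: B-score of integrated fluorescence ratio over time as area under calcium response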
TRPC4 agonist – activators of mouse TRPC4 channel. HEK293 TRPC4beta/mu-opioid, Fluo4 calcium fluorescence; active compounds read high. B-score at 10 µM. hit rate 0.49% among 310,000;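 active = B-score above 5 SD of library B-scores, and initial fluorescence ratio not above library mean plus 5 SD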;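 note: positive B-score marks a calcium rise read as TRPC4 activation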
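Assay system: HEK293 stable line with TRPC4beta plus mu-opioid receptor; schedule: 45 min room-temperature Fluo4 loading, 110 s read; technique: kinetic Fluo4 calcium fluorescence; evaluation: integrated baseline-normalised fluorescence ratio, converted to per-well B score; controls: buffer (low) and maximal DAMGO (high)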
TRPC6 act – mouse TRPC6 channel activation | hit rate 0.13% among 310,000 | Q61143 | HEK293-TRPC6 membrane potential dye fluorescence; active compounds read high | AID 2550 | B-score at 10 µM;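 active = B-score of the integrated fluorescence ratio above library mean plus 3 SD, and starting fluorescence ratio within library mean plus 5 SD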;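 note: higher score means more depolarization so channel activation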
Target sequence (Q61143 whole entry, looked up): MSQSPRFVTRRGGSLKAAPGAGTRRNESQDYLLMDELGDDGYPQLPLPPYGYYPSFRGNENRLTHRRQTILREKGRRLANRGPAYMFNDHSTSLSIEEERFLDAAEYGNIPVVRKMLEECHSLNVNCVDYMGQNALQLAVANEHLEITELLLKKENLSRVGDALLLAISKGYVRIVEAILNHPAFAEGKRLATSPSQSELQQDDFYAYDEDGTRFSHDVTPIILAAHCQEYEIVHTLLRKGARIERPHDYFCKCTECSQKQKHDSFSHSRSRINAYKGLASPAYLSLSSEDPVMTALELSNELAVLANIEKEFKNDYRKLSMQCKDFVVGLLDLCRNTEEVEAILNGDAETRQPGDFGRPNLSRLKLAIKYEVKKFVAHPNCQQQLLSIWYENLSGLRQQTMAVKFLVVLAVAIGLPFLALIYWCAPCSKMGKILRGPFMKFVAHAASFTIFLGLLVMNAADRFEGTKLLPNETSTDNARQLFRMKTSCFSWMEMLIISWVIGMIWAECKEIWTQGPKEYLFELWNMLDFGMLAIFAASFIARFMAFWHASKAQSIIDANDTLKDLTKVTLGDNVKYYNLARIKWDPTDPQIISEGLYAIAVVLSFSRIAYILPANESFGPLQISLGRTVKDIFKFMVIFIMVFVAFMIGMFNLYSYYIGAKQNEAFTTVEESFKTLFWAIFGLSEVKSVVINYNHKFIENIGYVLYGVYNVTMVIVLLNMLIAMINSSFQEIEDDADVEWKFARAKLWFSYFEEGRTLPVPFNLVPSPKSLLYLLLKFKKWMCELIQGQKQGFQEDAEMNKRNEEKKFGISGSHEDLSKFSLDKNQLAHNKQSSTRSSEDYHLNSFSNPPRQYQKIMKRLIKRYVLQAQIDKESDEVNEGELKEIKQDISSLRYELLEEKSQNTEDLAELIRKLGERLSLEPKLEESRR
TRPC6 inhibitor – inhibitors of mouse TRPC6 channel; HEK293-TRPC6, membrane potential dye, ACh-evoked depolarization; active compounds read low; B-score at 10 µM; hit rate 1.1% among 310,000; Q61143;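 active = B-score under library mean minus 3 SD, initial fluorescence not abnormally high, positive integrated signal ratio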;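 note: B-score derived from integrated fluorescence ratio over the kinetic read; more negative B-score means stronger inhibition of depolarization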
TRPC4 inh – inhibitors of mouse TRPC4 channel. HEK293 TRPC4beta/mu-opioid, DAMGO-evoked Fluo4 calcium flux; active compounds read low. B-score at 10 µM. hit rate 0.39% among 300,000. AID 2247;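 active = B-score over 3 SD under the library average, no early fluorescence shift, positive overall ratio signal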
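material = TRPC4beta/mu-opioid receptor HEK293 cell line | probe or stimulus = sequential submaximal and maximal DAMGO stimulation | compound dosing = one concentration per compound | measured by = Fluo4 Ca2+ flux fluorescence | evaluation = integrated fluorescence ratio relative to baseline, converted to per-well B score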
TRPC4 sel inh 2 – second selectivity test of TRPC6 inhibitors: effect on mouse TRPC4. hit rate 42% among 920. HEK293 TRPC4/MOR, membrane potential dye fluorescence; channel activated by saturating DAMGO dose. shares compounds with TRPC6 inhibitor. inhibition, % at 10 µM. AID 2776;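 active = compounds whose fluorescence signal differed from control wells by over 3 SD, either direction, in both duplicate plates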
TRPC4 spec – mouse TRPC4 off-target activity of TRPC6 inhibitors; HEK293 TRPC4/mu-opioid, membrane potential fluorescence; activity change, negative = inhibition, % at 10 µM; hit rate 61% among 920; shares compounds with TRPC6 inhibitor;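 active = rise or fall in signal beyond 3 SD of buffer-only wells in both replicate plates, either sign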;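 note: integrated kinetic ratio of fluorescence range over baseline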
HEK293 MPD ctr 2-1 – second counter-screen for TRPC6 inhibitors: parental HEK293 cells; shares compounds with TRPC6 inhibitor; parental HEK293 membrane potential dye fluorescence; maximal acetylcholine challenge after compound addition; signal change vs control, % at 10 µM; hit rate 31% among 920;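 active = membrane potential signal moving either way by over 3 SD of the maximum-effect control, in both duplicate plates, meaning non-specific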
HEK293 MPD ctr-1 – checks TRPC6 inhibitor effects in parental HEK293 cells | shares compounds with TRPC6 inhibitor | parental HEK293 membrane potential dye fluorescence | membrane potential signal change, % at 10 µM | hit rate 60% among 920 | AID 2780;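 active = membrane potential signal shifting up or down by more than 3 SD of buffer-only wells, on both duplicate plates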
HEK293 MPD ctr-2 – parental HEK293 nonspecific activity of TRPC6 modulators | shares compounds with TRPC6 inhibitor | membrane potential dye fluorescence | membrane potential signal change, % at 10 µM | hit rate 51% among 2,400;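 active = membrane potential signal moves up or down beyond 5 SD from buffer-only wells, on both duplicate plates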
HEK293 MPD ctr 2-2 – second check of TRPC6 modulator effects in parental HEK293 cells. inhibition, % at 10 µM. AID 488926. hit rate 14% among 2,400. membrane potential dye fluorescence; after compound, maximal acetylcholine stimulation. shares compounds with TRPC6 inhibitor;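 active = membrane potential signal drops by more than 5 SD from the mean control signal, in both duplicate plates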;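 note: plate controls were acetylcholine ECmax control wells for no effect and buffer only wells for full effect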
TRPC4/MOR mod – mouse TRPC4 off-target activity of TRPC6 modulators; HEK293 TRPC4/mu-opioid, membrane potential fluorescence; shares compounds with TRPC6 inhibitor; AID 488927; hit rate 69% among 2,400; percent change from control (negative = decrease, positive = increase), % at 10 µM;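 active = membrane potential signal moved up or down beyond 5 SD of buffer control wells, in both duplicate plates, actives on both sides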;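 note: plate controls were assay buffer wells for no effect and DAMGO maximal-effect wells for full effect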
TRPC4 ctr inh 2 – second selectivity test of TRPC6 modulators against mouse TRPC4; shares compounds with TRPC6 inhibitor; HEK293 TRPC4/mu-opioid, membrane potential dye fluorescence; stimulated with maximal-effect DAMGO; hit rate 55% among 2,400; inhibition, % at 10 µM; AID 488928;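 active = drop in membrane potential signal beyond 5 SD of the control wells in both duplicate plates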;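 note: TRPC4 counter screen for TRPC6 hits run under conditions tuned for TRPC6 not TRPC4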
TRPC6 block conf – confirmation of mouse TRPC6 inhibitors; AID 488960; inhibition, % at 10 µM; hit rate 43% among 3,300; HEK293-TRPC6, membrane potential dye, ACh-evoked depolarization; shares compounds with TRPC6 inhibitor;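 active = fluorescence ratio falls more than 5 SD below the full-stimulation control mean, in both duplicate runs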;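 note: integrated fluorescence ratio of peak minus minimum over baseline after agonist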
TRPC6 act confirm – confirmation of mouse TRPC6 activators; shares compounds with TRPC6 inhibitor; HEK293-TRPC6 membrane potential dye fluorescence, FDSS; activation, % at 10 µM; AID 488961; hit rate 11% among 2,800;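 active = ratio signal rise beyond 5 SD above unstimulated control wells' mean, seen in both duplicate runs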;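 note: plate controls were buffer EC0 wells for no effect and acetylcholine ECmax response for full effect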
The depositor's hits bear a star; i = inactive; / = not tested or not shown. Compounds with a hit are over-represented: about 2.3% of the library has one in this group of screens.

SMILES | TRPC4 PAM | TRPC4 agonist | TRPC6 act | TRPC6 inhibitor | TRPC4 inh | HEK293 MPD ctr-2 | HEK293 MPD ctr 2-2 | TRPC4/MOR mod | TRPC4 ctr inh 2 | TRPC6 block conf | TRPC6 act confirm | others
COc1cccc2c3c(c(C)nc12)CCN3c1ccccc1 | i | i | i | -8.5* | i | -182%* | i | -33%* | 72%* | 68%* | i
COC(=O)c1ccc(N2CCc3ccccc32)c([N+](=O)[O-])c1 | i | i | i | -5.3* | i | i | i | -16%* | 40%* | i | i
C/C(N)=C(/C#N)C(=O)COC(=O)c1ccc(OCC2CCCO2)cc1 (stereo unspecified) | i | i | i | i | i | / | / | / | / | / | /
Cc1ccc(C2C3=C(NCCN=C3c3ccccc3)C(=O)N2c2ccccc2)cc1 (stereo unspecified) | i | i | i | -6.6* | i | / | / | / | / | 75%* | i | TRPC4 sel inh 2=16%*;TRPC4 spec=18%*;HEK293 MPD ctr 2-1=i;HEK293 MPD ctr-1=1.3%*
COCCOC1CCN(C(=O)c2cc(COc3ccc(F)cc3F)on2)CC1 | i | i | i | i | i | / | / | / | / | / | /
Cc1ccc(-n2nnnc2SCC(=O)NC2CC2)cc1C | i | i | i | i | i | / | / | / | / | / | /
CC(=O)N(CCC(Cc1ccccc1)c1ccc2c(c1)OCO2)Cc1ccccc1F (stereo unspecified) | i | i | i | i | i | / | / | / | / | / | /
C[C@@H]1C(=O)OC[C@H]1NC(=O)OCc1ccccc1 | i | i | i | i | i | / | / | / | / | / | /
COc1ccc(C(C)n2c(C)c3c(C)nnc(C)c3c2C)cc1 (stereo unspecified) | i | i | i | -8.1* | i | -220%* | i | -30%* | 65%* | i | i
CCCCn1c(N)c(N(CC(C)C)C(=O)c2ccco2)c(=O)[nH]c1=O | i | i | i | i | i | / | / | / | / | / | /
CCOc1[nH]n(-c2ccccc2)c(=O)c1C=Nc1ccc(F)cc1F | i | i | i | i | i | / | / | / | / | / | /
Cc1cccnc1NC(=O)c1c(O)c2ccccc2n(C)c1=O | i | i | i | -6.9* | i | / | / | / | / | i | i | TRPC4 sel inh 2=i;TRPC4 spec=-13%*;HEK293 MPD ctr 2-1=i;HEK293 MPD ctr-1=-144%*
CN(C)CCCN1c2ccc([N+](=O)[O-])cc2CCc2cc([N+](=O)[O-])ccc21 | i | i | i | -12* | i | -358%* | 86%* | -60%* | 84%* | 83%* | i
CC(=O)N1CCN(C(=O)c2cccc(NS(=O)(=O)c3ccc(Br)cc3)c2)CC1 | i | i | i | i | i | / | / | / | / | / | /
CC1(C)Cc2c(sc3[nH]c(=O)n(CC(=O)NCC4CCCO4)c(=O)c23)CO1 (stereo unspecified) | i | i | i | i | i | / | / | / | / | / | /
O=C(CN1C(=O)CSc2ncccc21)Nc1ccccc1F | i | i | i | i | i | / | / | / | / | / | /
CCN(CC)CCNC(=O)c1[nH]c2ccc(OCc3ccccc3)cc2c1C | i | i | i | -7.5* | i | i | i | i | 38%* | 55%* | /
Cc1c(C(=O)OCCN2CCCCC2)oc2ccccc12 | i | i | i | -8.6* | i | / | / | / | / | i | / | TRPC4 sel inh 2=i;TRPC4 spec=10%*;HEK293 MPD ctr 2-1=i;HEK293 MPD ctr-1=15%*
Cc1cc(N2CCN(C)CC2)nc2ccc(NC(=S)NC3CC3)cc12 | i | i | i | i | i | / | / | / | / | / | /
Nc1ccccc1Nc1nc2ccccc2[nH]1 | i | i | i | -5.5* | i | 340%* | i | 88%* | i | i | /
c1ccc(CSc2cc3ccccc3[nH]2)cc1 | i | i | i | i | i | / | / | / | / | / | /
O=C(COC(=O)Cc1cccs1)NCc1ccc(F)cc1 | i | i | i | i | i | / | / | / | / | / | /
Cn1c(=O)c2c(nc(NCC3CCCC(CN)C3)n2Cc2ccc(Cl)cc2Cl)n(C)c1=O (stereo unspecified) | i | i | i | i | i | / | / | / | / | / | /
COc1ccc(NC(=O)C(OC(=O)c2cnccn2)c2ccccc2)cc1Cl (stereo unspecified) | i | i | i | i | i | / | / | / | / | / | /
COc1ccc(C(=O)c2coc3ccc(O)c(CN(C)C)c23)cc1 | i | i | i | -5.3* | i | i | i | 9.0%* | 56%* | i | i
SMILES | TRPC4 PAM | TRPC4 agonist | TRPC6 act | TRPC6 inhibitor | TRPC4 inh | HEK293 MPD ctr-2 | HEK293 MPD ctr 2-2 | TRPC4/MOR mod | TRPC4 ctr inh 2 | TRPC6 block conf | TRPC6 act confirm | others
Cc1ccc2nc(N(CCCN(C)C)C(=O)c3ccc(Br)s3)sc2c1 | i | i | i | i | i | / | / | / | / | / | /
CCOC(=O)N1CCC(n2c(SCC(=O)OCc3ccccc3)nc3ccsc3c2=O)CC1 | i | i | i | i | i | / | / | / | / | / | /
C(=N\Nc1nc2ccccc2[nH]1)/c1c[nH]c2ccccc12 | i | i | i | -9.7* | i | -105%* | i | -26%* | 74%* | 56%* | i
O=C1c2cccc(Cl)c2C(=O)c2c1cccc2N1CCCC1 | i | i | i | -8.3* | i | -98%* | i | -26%* | 76%* | i | i
CCCOc1ccccc1C(=O)N1CCNC(=O)C1CC(=O)OC(C)C (stereo unspecified) | i | i | i | i | i | / | / | / | / | / | /
COc1ccc(Br)cc1S(=O)(=O)Nc1ncccc1C | i | i | i | i | i | / | / | / | / | / | /
CCCOc1ccc(NC(=O)CC2C(=O)N(CC)C(=S)N2CCNC(C)=O)cc1 (stereo unspecified) | i | i | i | i | i | / | / | / | / | / | /

Compound activity as filed in PubChem BioAssay.
